Results as given in ChEMBL document CHEMBL4270616, “Asymmetrical meta-methoxylated diarylpentanoids: Rational design, synthesis and anti-cancer evaluation in-vitro” (Eur J Med Chem, 2018).
Calls of active or inactive are those of the source.

Tests used:
SW-620 [1] = test: Cytotoxicity against human SW620 cells after 72 hrs by MTT assay; assay type: functional, cell-based; conditions: SW-620, 72 h
How it was run: (§1)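 Tumour lines kept in DMEM with 10% FBS and 1% penicillin/streptomycin at 37°C, 5% CO2. Seeded at 1500-5000 cells/well by doubling time and size, 24 h, then compound in DMSO-containing medium (final DMSO 0.1%) for 72 h. MTT (5 mg/mL) 4 h at 37°C, DMSO solubilisation, absorbance at 570 nm.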

MCF7 = test: Cytotoxicity against human MCF7 cells after 72 hrs by MTT assay; assay type: functional, cell-based; conditions: MCF7, 72 h; how it was run: as §1
SW-620 [2] = test: Cytotoxicity against human SW620 cells assessed as inhibition of cell proliferation at 20 uM after 72 hrs by MTT assay relative to control; assay type: functional; conditions: SW-620, 72 h
How it was run: (§2)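 Single-concentration screen at 20 μM with 72 h exposure in DMEM with 10% FBS, final DMSO 0.1%. Read-out was MTT (5 mg/mL, 4 h, 37°C), DMSO solubilisation and absorbance at 570 nm, expressed as percent inhibition. Lines reaching a threshold percentage went on to IC50 determination.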

[3] = Cytotoxicity against human EJ28 cells assessed as inhibition of cell proliferation at 20 uM after 72 hrs by MTT assay relative to control; assay type: functional; conditions: EJ-28, 72 h; how it was run: as §2
HT-1080 = test: Cytotoxicity against human HT1080 cells assessed as inhibition of cell proliferation at 20 uM after 72 hrs by MTT assay relative to control; assay type: functional; conditions: HT-1080, 72 h; how it was run: as §2
SW-620 [4] = test: Anticlonogenic activity against human SW620 cells assessed as colony formation at 2.5 to 5 uM after 10 days by crystal violet staining based imaging analysis (reference value: 100%); assay type: functional
How it was run: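 SW620 cells seeded at 1000 cells/well in DMEM, left overnight at 37°C, 5% CO2, then exposed to compound for ten days with drug-containing medium renewed every three days. Cells were PBS-washed, fixed in 4% paraformaldehyde for 15 min, stained with 0.5% (w/v) crystal violet for 10 min, air-dried, photographed, and colonies quantified by image analysis.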

SW-620 [5] = test: Inhibition of colony formation in human SW620 cells at 1.25 to 5 uM after 10 days by crystal violet staining based assay; assay type: functional, cell-based
How it was run: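 SW620 cells seeded at 1000 cells/well in DMEM and incubated overnight at 37°C, 5% CO2. Compound-containing medium was given for ten days and renewed every three days. Cells were then washed with PBS, fixed 15 min in 4% paraformaldehyde, stained 10 min with 0.5% (w/v) crystal violet, washed, air-dried and photographed. Colony formation was quantified from the images.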

SW-620 [6] = test: Cell cycle arrest in human SW620 cells assessed as accumulation at G2/M phase at 1.25 uM after 24 hrs by propidium iodide staining based flow cytometry (reference value: 19%); assay type: functional
SW-620 [7] = test: Cell cycle arrest in human SW620 cells assessed as accumulation at G2/M phase at 2.5 uM after 24 hrs by propidium iodide staining based flow cytometry (reference value: 19%); assay type: functional
SW-620 [8] = test: Induction of apoptosis in human SW620 cells assessed as live cells at 1.25 uM after 24 hrs by Annexin V-FITC/propidium iodide staining based flow cytometry (reference value: 97.03%); assay type: functional
SW-620 [9] = test: Induction of apoptosis in human SW620 cells assessed as early apoptotic cells at 1.25 uM after 24 hrs by Annexin V-FITC/propidium iodide staining based flow cytometry (reference value: 2.35%); assay type: functional
SW-620 [10] = test: Induction of apoptosis in human SW620 cells assessed as early apoptotic cells at 2.5 uM after 24 hrs by Annexin V-FITC/propidium iodide staining based flow cytometry (reference value: 2.35%); assay type: functional
SW-620 [11] = test: Induction of apoptosis in human SW620 cells assessed as early apoptotic cells at 5 uM after 24 hrs by Annexin V-FITC/propidium iodide staining based flow cytometry (reference value: 2.35%); assay type: functional
SW-620 [12] = test: Induction of apoptosis in human SW620 cells assessed as late apoptotic cells at 5 uM after 24 hrs by Annexin V-FITC/propidium iodide staining based flow cytometry (reference value: 0.43%); assay type: functional
SW-620 [13] = test: Induction of apoptosis in human SW620 cells assessed as necrotic cells at 5 uM after 24 hrs by Annexin V-FITC/propidium iodide staining based flow cytometry (reference value: 0.15%); assay type: functional
SW-620 [14] = test: Induction of apoptosis in human SW620 cells assessed as early apoptotic cells at 10 uM after 24 hrs by Annexin V-FITC/propidium iodide staining based flow cytometry (reference value: 2.35%); assay type: functional
SW-620 [15] = test: Induction of apoptosis in human SW620 cells assessed as late apoptotic cells at 10 uM after 24 hrs by Annexin V-FITC/propidium iodide staining based flow cytometry (reference value: 0.43%); assay type: functional
SW-620 [16] = test: Induction of apoptosis in human SW620 cells assessed as necrotic cells at 10 uM after 24 hrs by Annexin V-FITC/propidium iodide staining based flow cytometry (reference value: 0.15%); assay type: functional
SW-620 [17] = test: Induction of apoptosis in human SW620 cells assessed as necrotic cells at 1.25 uM after 48 hrs by Annexin V-FITC/propidium iodide staining based flow cytometry (reference value: 0.23%); assay type: functional
SW-620 [18] = test: Induction of apoptosis in human SW620 cells assessed as live cells at 2.5 uM after 48 hrs by Annexin V-FITC/propidium iodide staining based flow cytometry (reference value: 96.26%); assay type: functional
SW-620 [19] = test: Induction of apoptosis in human SW620 cells assessed as early apoptotic cells at 2.5 uM after 48 hrs by Annexin V-FITC/propidium iodide staining based flow cytometry (reference value: 2.75%); assay type: functional
SW-620 [20] = test: Induction of apoptosis in human SW620 cells assessed as necrotic cells at 2.5 uM after 48 hrs by Annexin V-FITC/propidium iodide staining based flow cytometry (reference value: 0.23%); assay type: functional
SW-620 [21] = test: Induction of apoptosis in human SW620 cells assessed as live cells at 10 uM after 48 hrs by Annexin V-FITC/propidium iodide staining based flow cytometry (reference value: 96.26%); assay type: functional
SW-620 [22] = test: Induction of apoptosis in human SW620 cells assessed as late apoptotic cells at 10 uM after 48 hrs by Annexin V-FITC/propidium iodide staining based flow cytometry (reference value: 0.2%); assay type: functional
SW-620 [23] = test: Induction of apoptosis in human SW620 cells assessed as early apoptotic cells at 5 uM after 72 hrs by Annexin V-FITC/propidium iodide staining based flow cytometry (reference value: 2.1%); assay type: functional
SW-620 [24] = test: Induction of apoptosis in human SW620 cells assessed as late apoptotic cells at 10 uM after 72 hrs by Annexin V-FITC/propidium iodide staining based flow cytometry (reference value: 0.29%); assay type: functional
SW-620 [25] = test: Induction of apoptosis in human SW620 cells after 24 to 72 hrs by Annexin V-FITC/propidium iodide staining based flow cytometry; assay type: functional, cell-based
SW-620 [26] = test: Induction of ROS generation in human SW620 cells after 12 hrs by DCFDA staining based flow cytometry; assay type: functional, cell-based
How it was run: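 SW620 cells (2×10^5/well) adhered overnight and were loaded with 10 μM DCFDA in medium for 1 h, then washed twice with PBS. Compound exposure followed at several concentrations for 12 h, with untreated and hydrogen peroxide-treated controls. Harvested cells were resuspended in PBS and DCF fluorescence read by flow cytometry at ex 488/em 525 nm.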

COc1ccc(/C=C2\CCC/C(=C\c3cc(OC)c(OC)c(OC)c3)C2=O)cc1OC
IC50 (SW-620 [1]): 1.8 µM | IC50 (MCF7): 1.6 µM | inhibition at 20 µM (SW-620 [2]): > 50% | inhibition at 20 µM [3]: > 50% | inhibition at 20 µM (HT-1080): > 50% | Activity (SW-620 [4]): 0% | inhibition (SW-620 [5]): Active | Activity (SW-620 [6]): 20% | Activity (SW-620 [7]): 50% | Activity (SW-620 [8]): 89.83% | Activity (SW-620 [9]): 9.26% | Activity (SW-620 [10]): 12.47% | Activity (SW-620 [11]): 40.26% | Activity (SW-620 [12]): 0.35% | Activity (SW-620 [13]): 0.36% | Activity (SW-620 [14]): 40.33% | Activity (SW-620 [15]): 12.66% | Activity (SW-620 [16]): 0.82% | Activity (SW-620 [17]): 0.2% | Activity (SW-620 [18]): 79.03% | Activity (SW-620 [19]): 12.28% | Activity (SW-620 [20]): 0.55% | Activity (SW-620 [21]): 13.21% | Activity (SW-620 [22]): 75.36% | Activity (SW-620 [23]): 3.48% | Activity (SW-620 [24]): 94.51% | Activity (SW-620 [25]): Dose-dependent effect | Activity (SW-620 [26]): Dose-dependent effect

COc1ccc(/C=C2\CCC/C(=C\c3cccc(O)c3)C2=O)cc1OC
IC50 (SW-620 [1]): 1.9 µM | IC50 (MCF7): 2.9 µM | inhibition at 20 µM (SW-620 [2]): > 50% | inhibition at 20 µM [3]: > 50% | inhibition at 20 µM (HT-1080): > 50% | Activity (SW-620 [4]): 0% | inhibition (SW-620 [5]): Active | Activity (SW-620 [6]): 24% | Activity (SW-620 [7]): 49% | Activity (SW-620 [8]): 96.2% | Activity (SW-620 [9]): 4.33% | Activity (SW-620 [10]): 5.46% | Activity (SW-620 [11]): 23.28% | Activity (SW-620 [12]): 2.26% | Activity (SW-620 [13]): 0.35% | Activity (SW-620 [14]): 42.12% | Activity (SW-620 [15]): 7.42% | Activity (SW-620 [16]): 0.23% | Activity (SW-620 [17]): 0.41% | Activity (SW-620 [18]): 91.27% | Activity (SW-620 [19]): 4.43% | Activity (SW-620 [20]): 0.44% | Activity (SW-620 [21]): 17% | Activity (SW-620 [22]): 71.12% | Activity (SW-620 [23]): 10.2% | Activity (SW-620 [24]): 95.18% | Activity (SW-620 [25]): Dose-dependent effect | Activity (SW-620 [26]): Dose-dependent effect
